Experimental data: ChEMBL document CHEMBL4431326, “Tumor Targeting with Novel 6-Substituted Pyrrolo [2,3-d] Pyrimidine Antifolates with Heteroatom Bridge Substitutions via Cellular Uptake by Folate Receptor α and the Proton-Coupled Folate Transporter and Inhibition of de Novo Purine Nucleotide Biosynthesis” (J Med Chem, 2016)
The source made the active and inactive calls. No cut-off for these calls is given here.

Assays:
[1] = Cytotoxicity in RFC-null Chinese hamster R2 cells assessed as reduction in cell viability measured after 96 hrs by Cell-Titer Blue fluorescence analysis; format: cell-based; settings: Cricetulus griseus, R2, 96 h
[2] = test system: KB; assay: Antiproliferative activity against human KB cells expressing human RFC/FR-alpha/PCFT assessed as reduction in cell viability measured after 96 hrs by Cell-Titer Blue fluorescence analysis; format: functional, cell-based
[3] = molecular target: T1, GAR transformylase/AICAR transformylase (Homo sapiens) (UniProt P31939+P22102); assay: Inhibition of GARFTase/AICARFTase in human KB cells expressing RFC/FR-alpha/PCFT assessed as cell growth inhibition measured after 96 hrs in presence of 60 uM adenosine by Cell-Titer Blue fluorescence analysis; format: cell-based
T1 sequence (P31939 whole entry, looked up, one chain of several): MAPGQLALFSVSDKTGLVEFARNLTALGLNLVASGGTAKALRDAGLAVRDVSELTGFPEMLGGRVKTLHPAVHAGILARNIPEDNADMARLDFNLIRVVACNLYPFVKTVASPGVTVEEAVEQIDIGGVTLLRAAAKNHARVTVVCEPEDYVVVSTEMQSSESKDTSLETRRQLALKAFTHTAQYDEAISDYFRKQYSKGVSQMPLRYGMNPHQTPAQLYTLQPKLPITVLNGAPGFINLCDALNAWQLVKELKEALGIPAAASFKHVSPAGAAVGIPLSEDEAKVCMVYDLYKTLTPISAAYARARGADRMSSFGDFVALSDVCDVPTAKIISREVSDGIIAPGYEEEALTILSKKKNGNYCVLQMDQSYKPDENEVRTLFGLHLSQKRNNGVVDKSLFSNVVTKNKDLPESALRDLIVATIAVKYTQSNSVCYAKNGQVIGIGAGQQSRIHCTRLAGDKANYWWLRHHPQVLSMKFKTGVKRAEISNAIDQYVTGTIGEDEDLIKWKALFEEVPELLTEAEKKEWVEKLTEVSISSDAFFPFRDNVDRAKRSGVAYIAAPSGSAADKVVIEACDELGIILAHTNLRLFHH

[4] = molecular target: T1, GAR transformylase/AICAR transformylase (Homo sapiens); assay: Inhibition of GARFTase/AICARFTase in human KB cells expressing RFC/FR-alpha/PCFT assessed as cell growth inhibition measured after 96 hrs in presence of 10 uM thymidine by Cell-Titer Blue fluorescence analysis; format: cell-based
[5] = molecular target: Folate receptor beta (Homo sapiens) (UniProt P14207); assay: Displacement of [3H]folic acid from human FR-beta receptor expressed in Chinese hamster D4 cells measured after 15 mins relative to folic acid; format: cell-based
Folate receptor beta (Homo sapiens), sequence (P14207 17-230 limits assumed): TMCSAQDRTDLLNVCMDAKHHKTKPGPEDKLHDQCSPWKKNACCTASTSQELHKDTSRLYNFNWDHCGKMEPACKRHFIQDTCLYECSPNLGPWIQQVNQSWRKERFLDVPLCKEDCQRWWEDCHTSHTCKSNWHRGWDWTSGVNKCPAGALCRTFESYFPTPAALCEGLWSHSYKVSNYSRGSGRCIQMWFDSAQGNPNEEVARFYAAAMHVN

[6] = molecular target: T2, Proton-coupled folate transporter (Homo sapiens) (UniProt Q96NT5); assay: Inhibition of [3H]MTX uptake at human PCFT expressed in Chinese hamster R2/PCFT4 cells at 10 uM and pH 6.8 measured after 5 mins; format: cell-based
T2 sequence (whole entry): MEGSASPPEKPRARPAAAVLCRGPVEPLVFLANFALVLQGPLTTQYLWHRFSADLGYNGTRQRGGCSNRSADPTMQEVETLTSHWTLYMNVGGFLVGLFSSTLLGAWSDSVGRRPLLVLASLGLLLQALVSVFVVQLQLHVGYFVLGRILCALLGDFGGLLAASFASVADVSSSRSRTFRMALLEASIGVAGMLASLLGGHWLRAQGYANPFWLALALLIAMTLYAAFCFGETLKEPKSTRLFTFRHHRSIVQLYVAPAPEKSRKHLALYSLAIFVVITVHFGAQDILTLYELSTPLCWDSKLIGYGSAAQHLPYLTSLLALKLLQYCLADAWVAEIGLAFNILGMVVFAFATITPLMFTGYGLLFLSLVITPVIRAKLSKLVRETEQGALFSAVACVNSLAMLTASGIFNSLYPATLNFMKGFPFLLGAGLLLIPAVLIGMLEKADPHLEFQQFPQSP

[7] = molecular target: T3, Trifunctional purine biosynthetic protein adenosine-3 (Homo sapiens, UniProt P22102); assay: Inhibition of GARFTase in human KB cells expressing RFC/FR-alpha/PCFT assessed as decrease in incorporation of [14C(U)]-glycine into [14C]formyl GAR incubated for 1 hr followed by addition of [14C(U)]-glycine measured after 16 hrs in presence of azaserine; format: cell-based
T3 sequence (P22102 whole entry): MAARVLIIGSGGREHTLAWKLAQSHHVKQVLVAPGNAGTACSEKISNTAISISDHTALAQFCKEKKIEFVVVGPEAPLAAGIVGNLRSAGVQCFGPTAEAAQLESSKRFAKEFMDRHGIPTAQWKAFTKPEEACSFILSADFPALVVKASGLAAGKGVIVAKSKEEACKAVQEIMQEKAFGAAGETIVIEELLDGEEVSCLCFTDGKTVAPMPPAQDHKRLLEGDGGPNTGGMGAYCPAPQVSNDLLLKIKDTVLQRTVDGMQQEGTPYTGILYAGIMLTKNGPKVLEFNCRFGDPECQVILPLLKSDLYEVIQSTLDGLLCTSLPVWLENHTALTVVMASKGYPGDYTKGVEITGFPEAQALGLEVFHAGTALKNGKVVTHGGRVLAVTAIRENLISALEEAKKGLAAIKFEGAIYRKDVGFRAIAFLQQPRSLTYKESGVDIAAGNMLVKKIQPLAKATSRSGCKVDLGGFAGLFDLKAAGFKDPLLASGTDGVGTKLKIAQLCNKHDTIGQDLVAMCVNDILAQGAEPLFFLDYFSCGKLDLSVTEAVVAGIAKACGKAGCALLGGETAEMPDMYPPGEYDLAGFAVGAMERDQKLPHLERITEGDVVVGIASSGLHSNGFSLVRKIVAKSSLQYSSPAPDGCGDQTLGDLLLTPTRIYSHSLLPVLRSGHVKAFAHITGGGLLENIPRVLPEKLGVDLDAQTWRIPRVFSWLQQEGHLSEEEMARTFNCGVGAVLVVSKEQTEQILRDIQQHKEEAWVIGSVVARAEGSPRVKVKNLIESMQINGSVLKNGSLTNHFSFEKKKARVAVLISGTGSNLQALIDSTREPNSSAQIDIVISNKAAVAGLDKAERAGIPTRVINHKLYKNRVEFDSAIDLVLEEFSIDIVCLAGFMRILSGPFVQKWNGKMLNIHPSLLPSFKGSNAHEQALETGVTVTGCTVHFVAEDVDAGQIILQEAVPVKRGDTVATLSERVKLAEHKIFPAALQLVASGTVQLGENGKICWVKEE

[8] = molecular target: T3, Trifunctional purine biosynthetic protein adenosine-3; assay: Inhibition of recombinant N-terminal 6His-tagged human GARFTase assessed as formation of 5,8-dideazafolate from 10-formyl-5,8-dideazafolic acid measured at every 15 seconds over 20 min by spectrophotometric analysis
[9] = test system: IGROV-1; assay: Antitumor activity against human IGROV1 cells xenografted into folate-deficient diet fed SCID mouse assessed as tumor growth delay at 150 mg/kg, iv administered […] post 2 days of tumor implantation; format: functional
How it was run: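 Female NCR SCID mice, 11 weeks, ~20 g, on folate-deficient or standard diet from 14 days pre-implant; bilateral s.c. IGROV1 fragments (30–60 mg); 5 mice/group; tail-vein dosing from day 2 (Q3d schedules) in 5% ethanol, 1% Tween-80, 0.5% NaHCO3, water, pH 6.5; caliper mass (a×b²)/2; T/C and T−C delay.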

[10] = test system: IGROV-1; assay: Antitumor activity against human IGROV1 cells xenografted into folate-deficient diet fed SCID mouse assessed as tumor cell kill at 150 mg/kg, iv administered […] post 2 days of tumor implantation measured on day 20; format: functional
[11] = Toxicity in folate-deficient diet fed SCID mouse xenografted with human IGROV1 cells assessed as body weight loss at 96 and 150 mg/kg, iv administered […] post 2 days of tumor implantation measured during compound treatment; format: organism-based; settings: in vivo, 48 h
How it was run: (§1)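 Female NCR SCID mice (11 weeks old, ~20 g) are fed a folate-deficient diet from 14 days before implant. IGROV1 fragments (30–60 mg) are trocar-implanted subcutaneously in both flanks, and mice are randomised at 5/group. Tail-vein dosing starts on day 2: 28 mg/kg/inj Q3dx5, or 96 or 150 mg/kg/inj Q3dx4. Vehicle is 5% ethanol, 1% Tween-80, 0.5% NaHCO3 in water at pH 6.5. Caliper tumor mass is (a×b²)/2, T/C is taken when controls reach 700–1200 mg, and weights are recorded daily.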

[12] = Toxicity in folate-deficient diet fed SCID mouse xenografted with human IGROV1 cells assessed as body weight loss at 96 and 150 mg/kg, iv administered […] post 2 days of tumor implantation measured after 48 hrs of last dosage; format: organism-based; settings: in vivo; how it was run: as §1

**Q.** With `Nc1nc2[nH]c(CCNc3ccc(C(=O)N[C@@H](CCC(=O)O)C(=O)O)cc3)cc2c(=O)[nH]1` as the compound, how does the IC50 [1] read?
**A.** > 1000 nM

**Q.** What about the IC50 [2] of the same compound?
**A.** 0.32 nM

**Q.** And the inhibition [3]?
**A.** inactive

**Q.** What about the inhibition [4] of the same compound?
**A.** Active

**Q.** And the inhibition [5]?
**A.** 60 to 110%

**Q.** And the inhibition [6]?
**A.** 40 to 60%

**Q.** And the IC50 [7]?
**A.** 2.64 nM

**Q.** What about the Ki [8] of the same compound?
**A.** 59 nM

**Q.** What about the Time [9] of the same compound?
**A.** 15 days

**Q.** What about the LCK [10] of the same compound?
**A.** 2.3

**Q.** What about the Activity [11] of the same compound?
**A.** 17 to 17.3%

**Q.** And the Activity [12]?
**A.** Non-Toxic
